According to ChEMBL document CHEMBL1157145, “Cytotoxic activity of proflavine diureas: synthesis, antitumor, evaluation and DNA binding properties of 1',1''-(acridin-3,6-diyl)-3',3''-dialkyldiureas” (Bioorg Med Chem, 2008):
Calls of active or inactive are those of the source. No cut-off for these calls is given here.

Columns and labels:
HeLa [1] = test: Induction of apoptosis in human HeLa cells at 24 uM after 48 hrs; assay type: functional
How it was run: (§1)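 After 24 or 48 h of drug exposure, all cells were collected, combining trypsinised adherent cells with floating cells from the medium. Cells (1 × 10^6) were fixed in cold 70% ethanol overnight at −20 °C and stained with DAPI (10 µg/mL) for 30 min in the dark at RT. Under fluorescence microscopy, 300 cells per sample were scored, with condensed or fragmented nuclei counted as apoptotic.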

HeLa [2] = test: Antiproliferative activity against human HeLa cells assessed as increase of floating cells in total cell population at 24 uM after 24 hrs; assay type: functional
How it was run: (§2)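 Cells seeded (8 · 10^5 per 60 mm dish), allowed to settle 24 h at 37 °C, 5% CO2, then treated with a single concentration for 24 or 48 h. Adherent and floating cells counted by Coulter counter. Total cell number given as % of untreated control; floating cells as % of total cell number.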

HCT-116 [3] = test: Cell cycle arrest in human HCT116 cells assessed as accumulation at G2/M phase at 10 uM after 24 hrs; assay type: functional
How it was run: (§3)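 Cells seeded at 8 · 10^5 per 60 mm dish, allowed to settle 24 h (37 °C, 5% CO2), then exposed to the drug for 24 or 48 h. Adherent plus floating cells (5 · 10^5) were fixed in cold 70% ethanol at −20 °C overnight, treated with RNase A (100 µg/mL) and stained with propidium iodide (20 µg/mL) in Vindelov's solution for 30 min at RT. Flow cytometry used 488 nm excitation, FL-2 at 585 ± 21 nm, and histograms were modelled for G0/G1, S and G2/M fractions.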

HCT-116 [4] = test: Antiproliferative activity against human HCT116 cells assessed as increase of floating cells in total cell population at 10 uM after 24 hrs; assay type: functional; how it was run: as §2
HeLa [5] = test: Cytotoxicity against human HeLa cells after 72 hrs by MTT assay; assay type: functional, cell-based
HCT-116 [6] = test: Cell cycle arrest in human HCT116 cells assessed as accumulation at G0/G1 phase at 10 uM after 48 hrs; assay type: functional
How it was run: (§4)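 Adherent plus floating cells (5 · 10^5) collected 24 or 48 h after treatment, fixed in cold 70% ethanol at −20 °C overnight, washed in PBS. RNase A (100 µg/mL) and propidium iodide (20 µg/mL) in Vindelov's solution, 30 min at RT. Flow cytometry with 488 nm excitation, emission 585 ± 21 nm; % cells per cycle phase from DNA content histograms.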

HeLa [7] = test: Cell cycle arrest in human HeLa cells assessed as accumulation at S phase at 24 uM after 24 hrs; assay type: functional; how it was run: as §3
HeLa [8] = test: Cell cycle arrest in human HeLa cells assessed as accumulation at G2/M phase at 24 uM after 24 hrs; assay type: functional; how it was run: as §3
HCT-116 [9] = test: Induction of apoptosis in human HCT116 cells at 10 uM after 48 hrs; assay type: functional; how it was run: as §1
HeLa [10] = test: Antiproliferative activity against human HeLa cells assessed as decrease in total cell population at 24 uM after 24 hrs; assay type: functional; set-up: scale not given: the % may be the effect or the level left; how it was run: as §2
HCT-116 [11] = test: Cytotoxicity against human HCT116 cells after 72 hrs by MTT assay; assay type: functional, cell-based; details: Homo sapiens, HCT-116, 72 h
HeLa [12] = test: Induction of apoptosis in human HeLa cells at 24 uM after 24 hrs; assay type: functional; how it was run: as §1
DNA [13] = test: Binding affinity to calf thymus DNA at 4 uM by fluorescence spectrophotometric titration; assay type: nucleic-acid assay; details: Bos taurus
How it was run: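 ctDNA sonicated in TE buffer, concentration taken from A260 and given in base pairs. Compound (4 µM) in 0.01 M Tris, pH 7.4, 25 °C titrated with ctDNA (0–55 µM bp) until spectra stopped changing. Excitation 424 nm, slit widths 10 nm; binding constant derived from the change in emission.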

HCT-116 [14] = test: Cytotoxicity against human HCT116 cells after 48 hrs by MTT assay; assay type: functional, cell-based; details: HCT-116, 48 h
HeLa [15] = test: Cell cycle arrest in human HeLa cells assessed as accumulation at S phase at 24 uM after 48 hrs; assay type: functional; how it was run: as §3
HCT-116 [16] = test: Cell cycle arrest in human HCT116 cells assessed as accumulation at S phase at 10 uM after 48 hrs; assay type: functional; how it was run: as §3
HCT-116 [17] = test: Cell cycle arrest in human HCT116 cells assessed as accumulation at S phase at 10 uM after 24 hrs; assay type: functional; how it was run: as §3
HCT-116 [18] = test: Cell cycle arrest in human HCT116 cells assessed as accumulation at G2/M phase at 10 uM after 48 hrs; assay type: functional; how it was run: as §3
HCT-116 [19] = test: Cell cycle arrest in human HCT116 cells assessed as accumulation at G0/G1 phase at 10 uM after 24 hrs; assay type: functional; how it was run: as §4
HCT-116 [20] = test: Antiproliferative activity against human HCT116 cells assessed as decrease in total cell population at 10 uM after 48 hrs; assay type: functional; set-up: scale not given: the % may be the effect or the level left; how it was run: as §2
HeLa [21] = test: Cell cycle arrest in human HeLa cells assessed as accumulation at G0/G1 phase at 24 uM after 48 hrs; assay type: functional; how it was run: as §3
HCT-116 [22] = test: Induction of apoptosis in human HCT116 cells at 10 uM after 24 hrs; assay type: functional; how it was run: as §1
HCT-116 [23] = test: Antiproliferative activity against human HCT116 cells assessed as decrease in total cell population at 10 uM after 24 hrs; assay type: functional; set-up: scale not given: the % may be the effect or the level left; how it was run: as §2
HCT-116 [24] = test: Antiproliferative activity against human HCT116 cells assessed as increase of floating cells in total cell population at 10 uM after 48 hrs; assay type: functional; how it was run: as §2
HeLa [25] = test: Cell cycle arrest in human HeLa cells assessed as accumulation at G2/M phase at 24 uM after 48 hrs; assay type: functional; how it was run: as §3
HeLa [26] = test: Cell cycle arrest in human HeLa cells assessed as accumulation at G0/G1 phase at 24 uM after 24 hrs; assay type: functional; how it was run: as §3
HeLa [27] = test: Cytotoxicity against human HeLa cells after 48 hrs by MTT assay; assay type: functional, cell-based
DNA [28] = test: Binding affinity to calf thymus DNA at 50 uM by circular dichroism spectrophotometric titration; assay type: nucleic-acid assay; details: Bos taurus

Compound: CCCNC(=O)Nc1ccc2cc3ccc(NC(=O)NCCC)cc3nc2c1.Cl
- Activity (HeLa [1]): 1%
- Activity (HeLa [2]): 3.84%
- Activity (HCT-116 [3]): 19.14%
- Activity (HCT-116 [4]): 5.48%
- IC50 (HeLa [5]): 29.3 µM
- Activity (HCT-116 [6]): 57.74%
- Activity (HeLa [7]): 24.12%
- Activity (HeLa [8]): 13.4%
- Activity (HCT-116 [9]): 2.89%
- Activity (HeLa [10]): 91.36%
- Activity (HeLa [10]; in the assay text read “after 48 hrs” for “after 24 hrs”): 89.95%
- IC50 (HCT-116 [11]): 61.5 µM
- Activity (HeLa [12]): 0.89%
- K (DNA [13]): 3.8 ×10⁵ /M
- IC50 (HCT-116 [14]): 10.3 µM
- Activity (HeLa [15]): 17.12%
- Activity (HCT-116 [16]): 27.16%
- Activity (HCT-116 [17]): 35.8%
- Activity (HCT-116 [18]): 15.11%
- Activity (HCT-116 [19]): 45.07%
- Activity (HCT-116 [20]): 71.3%
- Activity (HeLa [21]): 72.81%
- Activity (HCT-116 [22]): 2.22%
- Activity (HCT-116 [23]): 86.16%
- Activity (HCT-116 [24]): 4.34%
- Activity (HeLa [25]): 10.06%
- Activity (HeLa [26]): 62.48%
- IC50 (HeLa [27]): 23.9 µM
- Activity (DNA [28]): Active
